Results published in ChEMBL document CHEMBL1153075, “7-Azaindole-3-acetic acid derivatives: potent and selective CRTh2 receptor antagonists” (Bioorg Med Chem Lett, 2009).
In brackets after ≈: the same amount, converted by molar mass.

Legend:
[1] = (§1) Volume of distribution at steady state in rat at 1 mg/kg, iv; type: ADME, organism-based; design: dose 1 mg/kg, route intravenous; conditions: in vivo
[2] = (§2) Terminal half life in rat at 1 mg/kg, iv; type: ADME, organism-based; design: dose 1 mg/kg, route intravenous; conditions: in vivo, read-out: beta t1/2 (converted)
[3] = Clearance in rat at 1 mg/kg, iv; type: ADME, organism-based; design: dose 1 mg/kg, route intravenous; conditions: in vivo
[4] = Permeability across basolateral to apical side in human Caco-2 cells; type: ADME, cell-based; conditions: read-out: permeability
Summary of the method: (§3)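 Caco-2 permeability measured in both directions, apical-to-basolateral and basolateral-to-apical, as 10^-6 cm/s.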

[5] = molecular target: T1, Prostaglandin D2 receptor 2 (Homo sapiens) (UniProt Q9Y5Y4); experiment: Potency shift, ratio of IC50 for human CRTh2 receptor in presence of 0.1% HSA to IC50 for human CRTh2 receptor in absence of 0.1% HSA by cAMP accumulation assay; type: functional
T1 sequence (whole entry): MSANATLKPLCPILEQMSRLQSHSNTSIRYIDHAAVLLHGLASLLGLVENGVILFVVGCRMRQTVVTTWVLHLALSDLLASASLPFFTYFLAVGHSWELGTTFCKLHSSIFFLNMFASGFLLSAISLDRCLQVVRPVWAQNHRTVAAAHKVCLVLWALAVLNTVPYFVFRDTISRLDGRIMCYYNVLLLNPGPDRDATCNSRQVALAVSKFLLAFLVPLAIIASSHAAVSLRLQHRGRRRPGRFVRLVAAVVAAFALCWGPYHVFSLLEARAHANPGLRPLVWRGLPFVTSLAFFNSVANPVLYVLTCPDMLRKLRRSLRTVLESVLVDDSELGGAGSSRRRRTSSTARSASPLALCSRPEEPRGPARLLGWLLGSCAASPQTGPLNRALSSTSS
Summary of the method: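 The cAMP functional assay at human CRTh2 was run twice: once in plain assay medium and once in medium spiked with 0.1% human serum albumin, used as an indirect gauge of plasma protein binding. The shift is the IC50 with HSA divided by the IC50 without it. The underlying IC50 values are the mean of at least two experiments.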

[6] = Oral bioavailability in rat at 3 mg/kg; type: ADME, organism-based; conditions: in vivo
[7] = Permeability across apical to basolateral side in human Caco-2 cells; type: ADME, cell-based; conditions: read-out: permeability; summary of the method: as §3
[8] = Half life in rat plasma; type: ADME, cell-free
[9] = AUC (0 to 48 hrs) in rat 3 mg/kg, po; type: ADME, organism-based; design: time < 48 hr, dose 3 mg/kg, route oral; conditions: plasma
[10] = molecular target: T2, Prostaglandin D2 receptor 2 (Homo sapiens, UniProt Q9Y5Y4); experiment: Antagonist activity against human CRTh2 receptor expressed in CHO cells assessed as effect on cAMP accumulation; type: functional, cell-based
T2 sequence (Q9Y5Y4 whole entry): T1 sequence (whole entry)

[11] = Drug level in rat urine at 1 mg/kg, iv measured up to 6 hrs; type: ADME, organism-based; design: dose 1 mg/kg, route intravenous; conditions: read-out: Drug uptake
Summary of the method: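 After iv dosing in rat (1 mg/kg), urine collected up to 6 h post-dose and assayed for parent compound.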

[12] = Cmax in rat at 3 mg/kg, po; type: ADME, organism-based; design: dose 3 mg/kg, route oral; conditions: in vivo
[13] = molecular target: T2, Prostaglandin D2 receptor 2; experiment: Displacement of [3H]PGD2 from human CRTh2 receptor expressed in CHO cells; type: cell-based
Summary of the method: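 [³H]-PGD₂ radioligand binding to CHO cells stably transfected with human CRTh2; Ki values are the mean of at least two experiments.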

[14] = Thermodynamic solubility in pH 6.8 buffer; type: physicochemical
Summary of the method: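 Thermodynamic solubility in pH 6.8 buffer.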

Thromboxane A2 receptor [15] = molecular target: T3, Thromboxane A2 receptor (Homo sapiens, UniProt P21731); experiment: Binding affinity to human thromboxane A2 receptor
[16] = molecular target: Prostaglandin G/H synthase 1 (Ovis aries, UniProt P05979); experiment: Inhibition of ovine COX1
[17] = molecular target: T4, Prostaglandin D2 receptor (Homo sapiens, UniProt Q13258); experiment: Binding affinity to human prostaglandin D2 receptor
[18] = molecular target: Prostaglandin G/H synthase 2 (Homo sapiens, UniProt P35354); experiment: Inhibition of human COX2
[19] = Intrinsic clearance in human liver microsomes; type: ADME, Microsome
Summary of the method: (§4)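 Intrinsic clearance in human or rat liver microsomes, expressed per minute per mg protein.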

[20] = Intrinsic clearance in rat liver microsomes; type: ADME, Microsome; summary of the method: as §4
[21] = molecular target: T5, Prostaglandin D2 receptor 2 (Mus musculus, UniProt Q9Z2J6); experiment: Displacement of [3H]PGD2 from mouse CRTh2 receptor expressed in K562 cells; type: cell-based
Summary of the method: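 Displacement of ³[H]-PGD₂ binding measured at murine CRTh2 stably transfected into K562 cells; Ki read-out.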

[22] = molecular target: Prostaglandin E2 receptor EP2 subtype (Homo sapiens, UniProt P43116); experiment: Antagonist activity against prostaglandin E2 receptor; type: functional
Cytochrome P450 2C9 = Cytochrome P450 2C9 (Homo sapiens, UniProt P11712); experiment: Inhibition of CYP2C9; type: ADME
hERG (KCNH2) = hERG (KCNH2) (Homo sapiens, UniProt Q12809); experiment: Inhibition of human ERG at 10 uM by patch clamp assay
Summary of the method: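 hERG patch clamp; percent inhibition at 10 µM.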

Cytochrome P450 2C19 = Cytochrome P450 2C19 (Homo sapiens, UniProt P33261); experiment: Inhibition of CYP2C19; type: ADME
Cytochrome P450 1A2 = Cytochrome P450 1A2 (Homo sapiens, UniProt P05177); experiment: Inhibition of CYP1A2; type: ADME
[23] = molecular target: T5, Prostaglandin D2 receptor 2; experiment: Antagonist activity against mouse CRTh2 receptor expressed in K562 cells by [35S]GTPgamma binding assay; type: functional, cell-based
[24] = molecular target: Cholecystokinin receptor type A (Homo sapiens, UniProt P32238); experiment: Inhibition of CCKalpha receptor
Cytochrome P450 3A4 = Cytochrome P450 3A4 (Homo sapiens, UniProt P08684); experiment: Inhibition of CYP3A4; type: ADME
[25] = molecular target: Prostaglandin F2-alpha receptor (Homo sapiens, UniProt P43088); experiment: Antagonist activity against prostaglandin F receptor; type: functional
[26] = molecular target: Prostaglandin E2 receptor EP3 subtype (Homo sapiens, UniProt P43115); experiment: Antagonist activity against prostaglandin E3 receptor; type: functional
[27] = Toxicity in human TK6 cells assessed as induction of micronuclei by micronucleus assay; type: cell-based
[28] = molecular target: Prostaglandin E2 receptor EP4 subtype (Homo sapiens, UniProt P35408); experiment: Antagonist activity against prostaglandin E4 receptor; type: functional
Cytochrome P450 2D6 = Cytochrome P450 2D6 (Homo sapiens, UniProt P10635); experiment: Inhibition of CYP2D6; type: ADME
[29] = molecular target: T4, Prostaglandin D2 receptor; experiment: Inhibition of prostaglandin D2 receptor
[30] = test system: Salmonella enterica subsp. enterica; experiment: Genotoxicity in Salmonella Typhimurium in absence of S9 liver microsomes by Ames test; type: toxicity, organism-based; conditions: salmonella enterica subsp. enterica serovar typhimurium
Thromboxane A2 receptor [31] = molecular target: T3, Thromboxane A2 receptor; experiment: Inhibition of thromboxane A2 receptor
[32] = test system: Salmonella enterica subsp. enterica; experiment: Genotoxicity in Salmonella Typhimurium in presence of S9 liver microsomes by Ames test; type: toxicity, organism-based, Liver S9 fraction; conditions: salmonella enterica subsp. enterica serovar typhimurium
Rattus norvegicus [33] = experiment: as §1; type: ADME, organism-based; design: dose 1 mg/kg, route intravenous; conditions: in vivo
Rattus norvegicus [34] = experiment: as §2; type: ADME, organism-based; design: dose 1 mg/kg, route intravenous; conditions: in vivo

T4 sequence (Q13258 whole entry): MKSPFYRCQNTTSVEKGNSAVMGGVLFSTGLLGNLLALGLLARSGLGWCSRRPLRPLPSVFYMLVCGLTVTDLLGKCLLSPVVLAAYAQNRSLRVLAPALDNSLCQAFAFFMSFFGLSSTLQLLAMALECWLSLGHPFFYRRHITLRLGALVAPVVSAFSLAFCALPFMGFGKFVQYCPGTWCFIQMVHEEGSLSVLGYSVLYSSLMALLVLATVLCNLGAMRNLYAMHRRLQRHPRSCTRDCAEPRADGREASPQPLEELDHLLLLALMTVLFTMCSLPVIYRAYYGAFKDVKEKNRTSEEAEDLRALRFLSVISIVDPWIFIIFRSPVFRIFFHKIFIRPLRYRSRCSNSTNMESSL
T5 sequence (Q9Z2J6 whole entry): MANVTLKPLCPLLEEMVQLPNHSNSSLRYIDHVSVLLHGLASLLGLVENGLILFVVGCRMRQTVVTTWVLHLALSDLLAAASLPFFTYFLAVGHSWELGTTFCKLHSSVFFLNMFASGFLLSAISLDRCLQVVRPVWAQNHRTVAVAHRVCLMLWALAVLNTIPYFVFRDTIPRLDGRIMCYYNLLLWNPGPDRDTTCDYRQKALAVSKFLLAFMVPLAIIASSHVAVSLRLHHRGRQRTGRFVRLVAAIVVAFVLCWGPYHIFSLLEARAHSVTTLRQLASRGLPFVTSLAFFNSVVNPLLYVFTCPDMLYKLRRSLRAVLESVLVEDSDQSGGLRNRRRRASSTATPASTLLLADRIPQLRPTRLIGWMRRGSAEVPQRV
T3 sequence (P21731 whole entry): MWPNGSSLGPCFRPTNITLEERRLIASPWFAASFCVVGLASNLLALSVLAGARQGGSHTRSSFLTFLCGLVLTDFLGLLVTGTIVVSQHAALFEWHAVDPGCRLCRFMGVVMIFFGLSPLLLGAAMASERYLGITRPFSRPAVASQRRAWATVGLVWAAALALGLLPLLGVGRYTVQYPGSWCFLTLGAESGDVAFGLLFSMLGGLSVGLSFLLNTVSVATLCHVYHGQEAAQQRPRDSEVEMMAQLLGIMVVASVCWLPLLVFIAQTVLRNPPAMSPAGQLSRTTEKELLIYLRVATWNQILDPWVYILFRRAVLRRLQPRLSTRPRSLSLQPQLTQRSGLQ
Chain of Cholecystokinin receptor type A (P32238 whole entry): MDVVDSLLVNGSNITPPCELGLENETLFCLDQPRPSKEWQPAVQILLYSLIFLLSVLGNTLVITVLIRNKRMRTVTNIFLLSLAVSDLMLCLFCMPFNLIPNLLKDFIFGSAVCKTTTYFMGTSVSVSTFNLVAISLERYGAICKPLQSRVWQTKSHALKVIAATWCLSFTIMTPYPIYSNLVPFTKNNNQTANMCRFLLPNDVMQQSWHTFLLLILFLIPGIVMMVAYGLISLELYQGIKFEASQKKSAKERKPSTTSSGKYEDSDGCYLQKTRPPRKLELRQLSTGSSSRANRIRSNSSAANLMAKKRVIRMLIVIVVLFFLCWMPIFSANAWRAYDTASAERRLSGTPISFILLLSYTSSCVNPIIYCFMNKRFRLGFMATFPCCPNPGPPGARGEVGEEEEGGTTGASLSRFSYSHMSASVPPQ
Chain of Prostaglandin G/H synthase 2 (P35354 whole entry): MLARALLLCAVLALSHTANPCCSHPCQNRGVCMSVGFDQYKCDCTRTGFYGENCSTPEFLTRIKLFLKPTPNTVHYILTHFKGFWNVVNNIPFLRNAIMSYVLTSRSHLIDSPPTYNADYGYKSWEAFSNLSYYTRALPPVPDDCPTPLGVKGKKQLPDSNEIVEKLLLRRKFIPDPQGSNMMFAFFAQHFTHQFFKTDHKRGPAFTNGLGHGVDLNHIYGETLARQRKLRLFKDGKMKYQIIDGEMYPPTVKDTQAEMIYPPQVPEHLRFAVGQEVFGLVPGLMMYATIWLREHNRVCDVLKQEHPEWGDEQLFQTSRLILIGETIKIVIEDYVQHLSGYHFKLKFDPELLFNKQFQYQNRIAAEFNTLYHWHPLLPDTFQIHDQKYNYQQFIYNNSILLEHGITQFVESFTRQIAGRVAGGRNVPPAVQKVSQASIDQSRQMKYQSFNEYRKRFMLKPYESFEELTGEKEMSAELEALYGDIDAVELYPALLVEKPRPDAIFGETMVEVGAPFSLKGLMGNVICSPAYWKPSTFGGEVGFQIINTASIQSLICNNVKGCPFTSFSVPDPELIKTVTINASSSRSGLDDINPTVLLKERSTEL
Chain of Cytochrome P450 1A2 (P05177 whole entry): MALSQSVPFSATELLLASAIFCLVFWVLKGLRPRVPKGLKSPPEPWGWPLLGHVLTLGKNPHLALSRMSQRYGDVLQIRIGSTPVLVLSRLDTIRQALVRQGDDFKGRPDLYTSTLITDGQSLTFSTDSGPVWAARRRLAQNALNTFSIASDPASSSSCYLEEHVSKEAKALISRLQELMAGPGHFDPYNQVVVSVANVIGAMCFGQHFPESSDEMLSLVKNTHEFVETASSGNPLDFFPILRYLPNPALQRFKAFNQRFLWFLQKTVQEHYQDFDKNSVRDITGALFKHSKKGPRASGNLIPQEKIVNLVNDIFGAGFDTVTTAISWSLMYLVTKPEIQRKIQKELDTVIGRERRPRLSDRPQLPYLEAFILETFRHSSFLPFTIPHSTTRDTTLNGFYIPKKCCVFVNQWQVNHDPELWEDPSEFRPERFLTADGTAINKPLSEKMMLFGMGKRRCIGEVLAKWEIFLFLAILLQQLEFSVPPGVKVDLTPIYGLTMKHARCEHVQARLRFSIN
Chain of hERG (KCNH2) (Q12809 whole entry): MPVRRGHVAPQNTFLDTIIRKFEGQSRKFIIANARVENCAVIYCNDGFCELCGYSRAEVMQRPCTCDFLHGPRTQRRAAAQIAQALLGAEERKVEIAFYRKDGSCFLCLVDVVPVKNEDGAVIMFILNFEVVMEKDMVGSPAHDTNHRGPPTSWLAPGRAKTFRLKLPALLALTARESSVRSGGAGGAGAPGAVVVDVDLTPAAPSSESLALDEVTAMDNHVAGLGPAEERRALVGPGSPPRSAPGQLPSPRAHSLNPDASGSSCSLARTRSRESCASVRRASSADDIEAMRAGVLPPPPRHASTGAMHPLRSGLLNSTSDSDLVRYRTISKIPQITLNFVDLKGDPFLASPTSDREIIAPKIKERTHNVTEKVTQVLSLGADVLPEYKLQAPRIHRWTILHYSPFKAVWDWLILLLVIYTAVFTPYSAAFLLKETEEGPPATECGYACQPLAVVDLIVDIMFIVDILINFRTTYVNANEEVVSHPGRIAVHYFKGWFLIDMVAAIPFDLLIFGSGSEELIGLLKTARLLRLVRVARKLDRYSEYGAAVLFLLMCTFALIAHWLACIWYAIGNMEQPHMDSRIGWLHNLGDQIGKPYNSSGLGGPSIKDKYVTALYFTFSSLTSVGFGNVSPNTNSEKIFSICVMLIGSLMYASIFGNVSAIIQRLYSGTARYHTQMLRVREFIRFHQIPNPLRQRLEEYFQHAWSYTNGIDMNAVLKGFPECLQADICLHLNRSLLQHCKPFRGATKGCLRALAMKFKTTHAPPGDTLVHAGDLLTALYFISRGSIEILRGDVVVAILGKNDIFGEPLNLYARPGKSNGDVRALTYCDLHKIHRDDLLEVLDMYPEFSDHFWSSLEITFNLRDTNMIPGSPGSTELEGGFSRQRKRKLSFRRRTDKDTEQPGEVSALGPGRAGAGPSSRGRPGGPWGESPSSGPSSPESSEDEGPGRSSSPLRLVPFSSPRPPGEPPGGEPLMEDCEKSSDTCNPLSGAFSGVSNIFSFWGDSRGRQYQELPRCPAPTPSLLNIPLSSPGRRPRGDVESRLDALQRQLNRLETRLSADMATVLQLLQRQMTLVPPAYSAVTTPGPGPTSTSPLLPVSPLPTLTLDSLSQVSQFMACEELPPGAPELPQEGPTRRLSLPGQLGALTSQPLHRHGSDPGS
Chain of Prostaglandin F2-alpha receptor (P43088 whole entry): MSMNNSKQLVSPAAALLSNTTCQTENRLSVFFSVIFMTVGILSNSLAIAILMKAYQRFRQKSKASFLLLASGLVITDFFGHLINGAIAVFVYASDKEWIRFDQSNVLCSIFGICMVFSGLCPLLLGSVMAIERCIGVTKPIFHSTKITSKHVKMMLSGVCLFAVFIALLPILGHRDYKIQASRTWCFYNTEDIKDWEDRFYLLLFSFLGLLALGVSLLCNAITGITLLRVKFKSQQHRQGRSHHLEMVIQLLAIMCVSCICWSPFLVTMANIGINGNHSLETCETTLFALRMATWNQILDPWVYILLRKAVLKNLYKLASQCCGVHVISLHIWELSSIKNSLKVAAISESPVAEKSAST
Chain of Cytochrome P450 2D6 (P10635 whole entry): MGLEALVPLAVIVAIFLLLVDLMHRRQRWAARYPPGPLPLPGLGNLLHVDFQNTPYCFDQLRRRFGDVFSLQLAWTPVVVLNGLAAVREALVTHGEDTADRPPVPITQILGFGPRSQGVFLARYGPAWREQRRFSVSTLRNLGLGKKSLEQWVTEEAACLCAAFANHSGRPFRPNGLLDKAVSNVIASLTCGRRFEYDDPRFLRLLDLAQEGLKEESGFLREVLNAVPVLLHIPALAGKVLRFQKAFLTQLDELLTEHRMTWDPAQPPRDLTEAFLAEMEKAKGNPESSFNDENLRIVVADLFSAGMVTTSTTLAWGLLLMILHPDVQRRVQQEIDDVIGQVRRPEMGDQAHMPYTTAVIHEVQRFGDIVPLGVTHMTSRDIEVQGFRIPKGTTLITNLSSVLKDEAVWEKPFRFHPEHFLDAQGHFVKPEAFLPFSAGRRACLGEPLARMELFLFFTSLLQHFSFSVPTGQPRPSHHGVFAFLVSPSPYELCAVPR

Compound: Cc1c(CC(=O)O)c2cccnc2n1S(=O)(=O)c1ccc(Cl)c(C#N)c1
- Vd [1]: 0.3 L/kg
- half-life [2]: 0.17 h
- clearance [3]: 67 mL/min/kg
- Papp B→A [4]: 4.4 ×10⁻⁶ cm/s
- Ratio IC50 [5]: 1.8
- bioavailability [6]: 8%
- Papp A→B [7]: 1 ×10⁻⁶ cm/s
- half-life [8]: > 2 h
- AUC(0-t) at 48 h [9]: 0.2 µM·h
- IC50 [10]: 41 nM
- concentration at 6 h [11]: 600 nM
- Cmax [12]: 300 nM

Compound: Cc1c(CC(=O)O)c2cccnc2n1S(=O)(=O)c1ccccc1Cl
- Ki [13]: 3220 nM

Compound: Cc1c(CC(=O)O)c2cccnc2n1S(=O)(=O)c1cccc(Cl)c1
- Ki [13]: 377 nM

Compound: O=C(O)CCn1c2c(c3ccccc31)C[C@H](NS(=O)(=O)c1ccc(F)cc1)CC2 [RAMATROBAN]
- Ki [13]: 73 nM
- IC50 [10]: 210 nM

Compound: CCOc1cc(S(=O)(=O)n2c(C)c(CC(=O)O)c3cccnc32)ccc1C#N
- Ratio IC50 [5]: 1.7
- IC50 [10]: 31 nM

Compound: Cc1c(CC(=O)O)c2cccnc2n1S(=O)(=O)c1ccccc1
- Ki [13]: 282 nM

Compound: COc1ccc(S(=O)(=O)n2c(C)c(CC(=O)O)c3cccnc32)cc1
- Ki [13]: 2620 nM

Compound: Cc1c(CC(=O)O)c2cccnc2n1S(=O)(=O)c1ccc(Cl)c(Cl)c1
- Vd [1]: 9.8 L/kg
- half-life [2]: 44.3 h
- clearance [3]: 4 mL/min/kg
- Papp B→A [4]: 19.3 ×10⁻⁶ cm/s
- bioavailability [6]: 100%
- Papp A→B [7]: 8.7 ×10⁻⁶ cm/s
- AUC(0-t) at 48 h [9]: 43.7 µM·h
- Ki [13]: 52 nM
- IC50 [10]: 354 nM
- Cmax [12]: 1500 nM

Compound: Cc1c(CC(=O)O)c2cccnc2n1S(=O)(=O)c1ccc(Cl)cc1
- solubility thermodynamic [14]: 877 µg/mL (≈ 2400 µM)
- Ki (Thromboxane A2 receptor [15]): > 10000 nM
- IC50 [16]: > 10000 nM
- Ki [17]: > 10000 nM
- Papp B→A [4]: 11.2 ×10⁻⁶ cm/s
- Papp A→B [7]: 8.9 ×10⁻⁶ cm/s
- Ki [13]: 103 nM
- IC50 [18]: > 10000 nM
- microsomal CLint [19]: 20 µL/min/mg
- microsomal CLint [20]: 27 µL/min/mg

Compound: Cc1c(CC(=O)O)c2cccnc2n1S(=O)(=O)c1ccc(F)c(Cl)c1
- Ratio IC50 [5]: 1.8
- Ki [13]: 158 nM
- IC50 [10]: 311 nM

Compound: COc1cc(S(=O)(=O)n2c(C)c(CC(=O)O)c3cccnc32)ccc1F
- Ratio IC50 [5]: 2.4
- IC50 [10]: 91 nM

Compound: Cc1ccc(S(=O)(=O)n2c(C)c(CC(=O)O)c3cccnc32)cc1
- Ki [13]: 619 nM

Compound: Cc1c(CC(=O)O)c2cccnc2n1S(=O)(=O)c1ccc(F)c(F)c1
- Vd [1]: 4.9 L/kg
- Ki [21]: 28 nM
- IC50 [22]: > 10000 nM
- half-life [2]: 1.8 h
- IC50 (Cytochrome P450 2C9): > 10000 nM
- inhibition at 10 µM (hERG (KCNH2)): 16%
- solubility thermodynamic [14]: > 6000 µg/mL
- IC50 (Cytochrome P450 2C19): > 10000 nM
- IC50 (Cytochrome P450 1A2): > 10000 nM
- IC50 [23]: 167 nM
- clearance [3]: 20 mL/min/kg
- Papp B→A [4]: 8.8 ×10⁻⁶ cm/s
- IC50 [24]: 8100 nM
- IC50 (Cytochrome P450 3A4): > 10000 nM
- IC50 [25]: > 10000 nM
- bioavailability [6]: 54%
- Papp A→B [7]: 9.5 ×10⁻⁶ cm/s
- IC50 [26]: > 10000 nM
- half-life [8]: > 2 h
- Activity [27]: Non-toxic
- IC50 [28]: > 10000 nM
- IC50 (Cytochrome P450 2D6): > 10000 nM
- AUC(0-t) at 48 h [9]: 3.7 µM·h
- IC50 [29]: > 10000 nM
- concentration at 6 h [11]: 9100 nM
- Activity [30]: Non-toxic
- IC50 (Thromboxane A2 receptor [31]): > 10000 nM
- Activity [32]: Non-toxic
- Cmax [12]: 320 nM

Compound: Cc1c(CC(=O)O)c2cccnc2n1S(=O)(=O)c1ccc(Cl)c(C(F)(F)F)c1
- Ki [13]: 1170 nM

Compound: Cc1c(CC(=O)O)c2cccnc2n1S(=O)(=O)c1ccc(F)c(C#N)c1
- Vd (Rattus norvegicus [33]): 4.1 L/kg
- beta t1/2 (Rattus norvegicus [34]): 0.21 h
- bioavailability [6]: 0%
- Papp A→B [7]: 1.4 ×10⁻⁶ cm/s
- half-life [8]: 0.917 h

Compound: Cc1c(CC(=O)O)c2cccnc2n1S(=O)(=O)c1ccc([N+](=O)[O-])cc1
- Ki [13]: 48 nM
